Compound activity as filed in PubChem BioAssay.
SUMO1-SIM PPI: alters human SUMO1 binding to SIM partners; inhibition, % at 20 µM; P63165; 0.33% of 360,000 active; AID 602429; SUMO1 binding to a labelled peptide, TR-FRET, 1 h; in the data active = inhibition above about 37%
LMPTP inh: LMPTP (human) inhibition; inhibition, % at 20 µM; 0.22% of 360,000 active; AID 651560; recombinant LMPTP-A, OMFP fluorogenic substrate, fluorescence intensity;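 active = compounds that cut the enzyme signal by at least half of the control window in the single-dose screen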;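 note: plate controls were DMSO wells with enzyme plus substrate for no effect and substrate without enzyme for full effect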
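Buffer or medium: Bis-Tris pH 6.0, DTT, detergent; Assay system: LMPTP-A enzyme; Quantity: 0.625 nM enzyme; Detection: endpoint fluorescence intensity; Times: 50 min dark incubation at room temperature; Controls: substrate-only low control, DMSO enzyme-plus-substrate high control; Doses: single 20 µM dose; Read-out: percent inhibition versus substrate-only and uninhibited controls; Reagent: 400 µM OMFP.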
DNMT1 block: blocks human DNA methyltransferase DNMT1. DNMT1 molecular beacon, Hinp1I cleavage, fluorescence. 0.83% of 360,000 active. AID 588458. inhibition (reported as % activation of signal), % at 10 µM. P26358; in the data active = inhibition above about 50%
Target sequence (P26358 504-1616 limits assumed): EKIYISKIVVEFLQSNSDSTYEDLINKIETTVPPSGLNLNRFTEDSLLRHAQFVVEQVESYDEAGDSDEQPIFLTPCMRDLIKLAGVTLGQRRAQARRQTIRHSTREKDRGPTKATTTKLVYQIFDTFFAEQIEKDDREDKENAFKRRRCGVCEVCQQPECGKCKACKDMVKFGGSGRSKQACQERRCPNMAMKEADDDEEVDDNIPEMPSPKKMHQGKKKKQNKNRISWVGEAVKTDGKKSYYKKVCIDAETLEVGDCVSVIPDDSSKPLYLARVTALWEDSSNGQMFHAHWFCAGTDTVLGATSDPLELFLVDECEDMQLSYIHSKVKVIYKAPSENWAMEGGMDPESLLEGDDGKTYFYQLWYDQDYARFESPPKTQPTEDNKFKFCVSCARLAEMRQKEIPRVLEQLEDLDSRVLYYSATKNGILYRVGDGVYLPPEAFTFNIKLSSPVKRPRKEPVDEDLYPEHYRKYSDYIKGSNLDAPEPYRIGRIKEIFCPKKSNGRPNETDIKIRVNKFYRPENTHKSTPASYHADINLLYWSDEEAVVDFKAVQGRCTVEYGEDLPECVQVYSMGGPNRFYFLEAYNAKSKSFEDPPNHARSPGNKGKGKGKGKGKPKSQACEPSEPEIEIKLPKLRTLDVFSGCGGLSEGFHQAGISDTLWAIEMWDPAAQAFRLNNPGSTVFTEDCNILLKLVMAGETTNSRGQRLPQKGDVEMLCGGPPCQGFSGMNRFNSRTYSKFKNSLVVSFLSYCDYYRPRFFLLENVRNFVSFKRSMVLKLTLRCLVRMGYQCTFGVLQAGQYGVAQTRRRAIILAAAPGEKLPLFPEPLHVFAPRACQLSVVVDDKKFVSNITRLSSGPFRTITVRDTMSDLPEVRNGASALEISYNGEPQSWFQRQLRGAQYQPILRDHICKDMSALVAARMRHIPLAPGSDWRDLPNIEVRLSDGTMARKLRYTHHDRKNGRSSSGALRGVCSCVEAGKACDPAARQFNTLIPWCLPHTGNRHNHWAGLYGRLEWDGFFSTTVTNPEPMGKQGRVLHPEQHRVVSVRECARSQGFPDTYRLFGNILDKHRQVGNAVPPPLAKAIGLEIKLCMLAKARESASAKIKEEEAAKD
STEP block: STEP (human) phosphatase inhibition | P54829 | recombinant STEP, OMFP fluorogenic substrate, fluorescence | inhibition, % at 20 µM | 0.25% of 360,000 active | AID 588621;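 active = inhibition at 20 µM, scaled per plate between control wells, above about 37%, limit read from the data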;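 note: 0% = DMSO with enzyme and substrate and 100% = substrate only without enzyme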
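Measure: Control-normalized % inhibition with plate pattern correction | Test system: STEP phosphatase, cell-free reaction | Medium: pH 6.0 Bis-Tris with DTT and Tween 20 | Technique: Fluorescence, 480/540 nm | Times: Reaction 20 min, ambient temperature | Doses: Single compound dose of 20 µM, 1% DMSO final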
NadD inh: NadD (S. aureus) enzyme inhibition; purified NadD enzyme, colorimetric absorbance read-out; inhibition, % at 20 µM; 0.78% of 360,000 active; in the data active = inhibition above about 26%
Scp1 inh: blocks human Scp-1 phosphatase activity; Q9GZU7; Recombinant Scp1, phosphopeptide, malachite green phosphate absorbance; inhibition, % at 20 µM; 0.88% of 340,000 active; AID 493091;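 active = inhibition above about 50% at 20 µM, limit read from the data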;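 note: plate controls were DMSO wells with enzyme for no effect and wells lacking enzyme for full effect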
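System: truncated SCP-1 phosphatase (76-261aa); medium: Tris acetate buffer pH 5.5 with MgCl2 and Tween-20; incubation: 45 min room-temperature reaction, 5 min colour, 30 min stabiliser; compound: single 20 µM dose, 1% DMSO; reagent: Phosphorylated 17-residue peptide substrate; read-out: % inhibition at 20 µM; technique: colorimetric free-phosphate detection, absorbance 630 nm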
Scp-1 conf: confirmation of human Scp-1 phosphatase inhibitors; 61% of 2,500 active; shares compounds with Scp1 inh; inhibition, % at 20 µM; recombinant SCP-1 catalytic domain, phosphate release, malachite green absorbance;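 note: plate controls were DMSO with enzyme for no effect and buffer wells lacking enzyme for full effect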
MG interference: counter-screen for Scp-1 inhibitors: colorimetric interference; apparent inhibition (interference), % at 20 µM; shares compounds with Scp1 inh; 2,500 tested, under 10 active; Colorimetric interference counterscreen, malachite green absorbance 630 nm;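 note: compounds added after enzyme reaction finished so only phosphate colour detection is probed; plate controls were DMSO wells with completed Scp-1 reaction for no effect and substrate wells lacking enzyme for full effect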
Scp1 DSF: validation of human Scp-1 inhibitors by thermal shift binding. shares compounds with Scp1 inh. Recombinant SCP1, Sypro Orange thermal shift Tm. thermal shift relative to vanadate control, % at 40 µM. 25% of 1,500 active;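 active = substances whose mean melting-temperature shift, as a percentage of the reference inhibitor's shift, reaches about 5.3%, limit read from the data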;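 note: 0% = Tm of DMSO wells and 100% = Tm with sodium orthovanadate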
An asterisk follows results filed as active. Most compounds without a hit are left out; they make up all but 2.4% or so of the library.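 Rule for the calls, unless noted: active = inhibition of at least 30% at 20 µM; inactive = the rest.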

How did Cc1cccc(Nc2ncc3c(n2)CC(c2ccco2)CC3=O)c1 (stereo not given) do in these assays?
SUMO1-SIM PPI: -6.5; LMPTP inh: 59.5*; DNMT1 block: -6.6; STEP block: 0.8; NadD inh: 3.0; Scp1 inh: 85.5*; Scp-1 conf: -15.3; MG interference: -11.4

How did O=C(NCC(=O)N(Cc1cccs1)C(C(=O)NC1CCCCC1)c1ccncc1)c1ccco1 (stereo not given) do in these assays?
SUMO1-SIM PPI: -2.1; LMPTP inh: -0.3; DNMT1 block: -9.2; STEP block: -0.5; NadD inh: 7.9; Scp1 inh: 51.6*; Scp-1 conf: -15.3; MG interference: -19.1

What do the screens show for `Cc1ccc(-c2csc(N3CCN(c4ccc5nc(-c6ccncc6)n(CCN6CCCCC6)c5c4)CC3)n2)cc1`?
SUMO1-SIM PPI: -28.1; LMPTP inh: 1.7; DNMT1 block: -15.8; STEP block: 3.0; NadD inh: 20.0; Scp1 inh: -1.3

What do the screens show for `COc1ccc(N/C=C(\C#N)S(=O)(=O)c2ccc(Cl)cc2)c(OC)c1`?
SUMO1-SIM PPI: 2.3; LMPTP inh: 3.2; DNMT1 block: -9.6; STEP block: 0.1; NadD inh: -10.6; Scp1 inh: -15.9

How did C[N+](C)(C)CCCN(Cc1ccc2c(c1)OCO2)C(=O)NC1CCCCC1 do in these assays?
SUMO1-SIM PPI: 2.0; LMPTP inh: -4.5; DNMT1 block: -0.2; STEP block: -4.1; NadD inh: 10.3; Scp1 inh: 90.9*; Scp-1 conf: 78.9*; MG interference: -18.6; Scp1 DSF: -27.1

How did C/C(N)=C(/C#N)C(=O)CSc1nnc(NC(C)C)s1 do in these assays?
SUMO1-SIM PPI: 7.1; LMPTP inh: 17.1; DNMT1 block: 36.9; STEP block: 6.2; NadD inh: 7.8; Scp1 inh: 90.5*; Scp-1 conf: 63.9*; MG interference: -10.1; Scp1 DSF: -2.4

Results for Oc1ccc2ccccc2c1N=Nc1ccc(F)cc1 ?
SUMO1-SIM PPI: -18.2; LMPTP inh: 2.5; DNMT1 block: 2.1; STEP block: 4.7; NadD inh: -8.3; Scp1 inh: -10.4

Results for CCC(=O)NCc1cc(-c2nn(C)c(=O)c3ccccc23)ccc1C ?
SUMO1-SIM PPI: 8.8; LMPTP inh: -1.6; DNMT1 block: 0.8; STEP block: -1.9; NadD inh: -1.5; Scp1 inh: -2.9

What do the screens show for `Cc1cc(N2C(=O)CCC2=O)ccc1NC(=O)c1cccs1`?
SUMO1-SIM PPI: 5.3; LMPTP inh: 0.9; DNMT1 block: -2.1; STEP block: 0.2; NadD inh: 2.5; Scp1 inh: -7.2

How did CC(Oc1ccccc1)C(=O)N1CCN=C1SCc1ccc(F)cc1 (stereo not given) do in these assays?
SUMO1-SIM PPI: -2.2; LMPTP inh: 0.0; DNMT1 block: 12.0; STEP block: 0.1; NadD inh: -0.6; Scp1 inh: -4.3

Results for CN(C)C(=O)c1ccc(OCC(F)(F)F)nc1 ?
SUMO1-SIM PPI: -1.2; LMPTP inh: -0.8; DNMT1 block: 2.8; STEP block: -1.8; NadD inh: 5.6; Scp1 inh: 79.2*; Scp-1 conf: -9.3; MG interference: -14.7

Results for O=C(CSc1nnc(-c2ccco2)o1)c1ccccc1 ?
SUMO1-SIM PPI: 1.3; LMPTP inh: 1.2; DNMT1 block: 1.3; STEP block: 5.0; NadD inh: 0.3; Scp1 inh: -2.2

Results for CC(C)CC(=O)N1CCN(c2ccc(NC(=O)c3ccco3)cc2)CC1 ?
SUMO1-SIM PPI: -4.0; LMPTP inh: -1.1; DNMT1 block: -0.8; STEP block: 2.1; NadD inh: 3.0; Scp1 inh: 6.4

Results for O=C(CSc1nc2ccccc2c(=O)n1-c1ccccc1)N1CCCc2ccccc21 ?
SUMO1-SIM PPI: -2.4; LMPTP inh: 1.3; DNMT1 block: 4.1; STEP block: -0.5; NadD inh: 3.1; Scp1 inh: -6.3

How did CCCN(CCC)S(=O)(=O)c1ccc(NC(=O)Cc2cccs2)cc1 do in these assays?
SUMO1-SIM PPI: 3.1; LMPTP inh: 3.6; DNMT1 block: 13.4; STEP block: 2.3; NadD inh: -1.4; Scp1 inh: 61.1*; Scp-1 conf: 72.7*; MG interference: -11.2; Scp1 DSF: 1.9

How did Cc1cccc(N2C(=O)CC(Sc3nc(C)cc(C)n3)C2=O)c1 (stereo not given) do in these assays?
SUMO1-SIM PPI: -1.0; LMPTP inh: -0.3; DNMT1 block: 2.0; STEP block: -1.7; NadD inh: 7.4; Scp1 inh: -7.2

What do the screens show for `Cc1cc(CC(=O)O)c2oc(-c3ccoc3)cc(=O)c2c1`?
Scp1 inh: 75.2*; Scp-1 conf: 45.9*; MG interference: -15.3; Scp1 DSF: 5.0

How did COC(=O)CNC(=O)c1c(-c2c(Cl)cccc2Cl)noc1C do in these assays?
SUMO1-SIM PPI: 1.6; LMPTP inh: -0.2; DNMT1 block: 0.1; STEP block: -5.8; NadD inh: -10.8; Scp1 inh: 54.7*; Scp-1 conf: -10.2; MG interference: -12.3

How did CCOC(=O)c1c2c3c(cccc3n(C)c1=O)C(=O)c1ccccc1-2 do in these assays?
SUMO1-SIM PPI: -17.1; LMPTP inh: 0.8; DNMT1 block: 1.6; STEP block: 3.4; NadD inh: -10.0; Scp1 inh: -4.5

Results for N#Cc1c(NC(=S)NC(=O)c2ccccc2)sc2c1CCCC2 ?
SUMO1-SIM PPI: 5.8; LMPTP inh: 12.6; DNMT1 block: 0.9; STEP block: -1.4; NadD inh: 3.6; Scp1 inh: -9.4

How did COc1cc2c(cc1OC)/C(=C/C(=O)c1cccc([N+](=O)[O-])c1)NCC2 do in these assays?
SUMO1-SIM PPI: -34.2; LMPTP inh: 1.2; DNMT1 block: -8.0; STEP block: 3.9; NadD inh: -3.4; Scp1 inh: -15.6

Results for Cc1cc(Nc2ccccc2)n(-c2ccc(Br)cc2)n1 ?
SUMO1-SIM PPI: 1.5; LMPTP inh: 2.8; DNMT1 block: -8.2; STEP block: -5.4; NadD inh: 0.0; Scp1 inh: 53.6*; Scp-1 conf: -15.6; MG interference: -12.0

What do the screens show for `O=C(COc1ccc(Cl)cc1)Nc1cc(S(=O)(=O)N2CCCCC2)ccc1N1CCCCC1`?
SUMO1-SIM PPI: -2.6; LMPTP inh: 3.3; DNMT1 block: -7.3; STEP block: 5.0; NadD inh: 20.8; Scp1 inh: -5.1
